Screens: PubChem BioAssay, several laboratories
T cell HTS = T cell immune modulation candidate | 2C CD8+ T cell-vesicle binding, flow cytometry; active compounds read low | response (vesicle binding), % at 7 µM | hit rate 0.068% among 330,000;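 active means response, share of CD8 T cells binding vesicles, and their 90th percentile fluorescence all below set limits, cut at about 80% in these data, passing the limit was not always enough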;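 further: values below 100% mean blocked vesicle binding to the CD8+ T cells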
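incubation = binding step 1.5 h, 37 °C, antibody labelling 20 min, ice | test system = 2C mouse CD8+ T cells | read-out basis = percent CD8+ FL2 mean versus row control | controls = Peptide-free naked vesicles (low) and QL9 vesicles with 0.7% DMSO vehicle (high) | detection = flow cytometry of vesicle-bound cells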
S1P3 antag-1 = blocks the human S1P3 receptor; Q99500; AID 485; inhibition, % at 4.98 µM; CHO S1P3 NFAT-BLA reporter, FRET fluorescence, antagonist mode; hit rate 0.27% among 170,000;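 active means inhibition above the plate cutoff, the mean inhibition of test wells on that plate plus 3 SD, cut at about 28% in these data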;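 further: cells challenged with S1P at its EC80 of 0.8 µM; blue over green emission ratio from cleaved BLA substrate after 4 h stimulation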
Target sequence (Q99500 whole entry, looked up): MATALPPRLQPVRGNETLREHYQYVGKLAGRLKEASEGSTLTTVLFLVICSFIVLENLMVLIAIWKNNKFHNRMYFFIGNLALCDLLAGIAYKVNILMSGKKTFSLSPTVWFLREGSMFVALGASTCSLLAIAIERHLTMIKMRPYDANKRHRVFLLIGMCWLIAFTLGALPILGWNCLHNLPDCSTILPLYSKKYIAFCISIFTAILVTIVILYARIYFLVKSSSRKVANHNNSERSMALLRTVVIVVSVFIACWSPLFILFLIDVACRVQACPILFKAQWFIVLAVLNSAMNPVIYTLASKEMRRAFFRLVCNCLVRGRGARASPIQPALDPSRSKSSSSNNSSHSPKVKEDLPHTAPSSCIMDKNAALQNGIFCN
Yeast superoxide = lowers age-related superoxide in aged yeast cells; AID 2690; superoxide response (% of plate mean), % at 10 µM; hit rate 0.18% among 330,000; S. cerevisiae aged cells, superoxide DHE fluorescence; active compounds read low;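 active means superoxide response under a set limit, about three screen SD below normal, cut at about 65% in these data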;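 further: yeast aged for seven days with compound at 30 °C before DHE staining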
S1P3 antag-2 = confirmation of human S1P3 receptor antagonists; shares compounds with S1P3 antag-1; CHO S1P3 NFAT-BLA reporter, FRET, antagonist mode; inhibition, % at 4.98 µM; hit rate 30% among 240;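 active means inhibition above the hit threshold that was computed for the earlier primary screen, cut at about 30% in these data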
CR mimetic CP = yeast aging superoxide inhibition, cherry pick confirmation; superoxide response (% of plate), % at 10 µM; hit rate 1% among 850; shares compounds with Yeast superoxide; S. cerevisiae aging, superoxide DHE fluorescence; active compounds read low;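 active means superoxide signal below 65% of the plate average of sample wells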;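 further: cells aged with compound for 7 days at 30 degrees C before staining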
DHE fluor count = DHE fluorescence interference, counter-screen artifact | S. cerevisiae BY4741, flow cytometry; active compounds read low | fluorescence response, % at 10 µM | AID 435000 | shares compounds with Yeast superoxide | 850 tested, under 10 active;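 active means fluorescence response below 15%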;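 further: lower means stronger quenching of DHE signal or ROS scavenging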
Of the large screens only hits and unclear results are named; the others gave an inactive call (follow-up assays come after a bar, where shown). The list is not random: actives were taken first. Their share in the collection is about 0.41%.

C[C@]12CC[C@H](O)CC1C(=O)CC1C2CC[C@@]2(C)C1CC[C@@H]2O (stereo partly specified)	none (no result: S1P3 antag-1) | CR mimetic CP inactive | DHE fluor count inactive
C#C[C@]1(O)[C@H](O)CC2C3CC[C@H]4C[C@@H](O)CC[C@]4(C)C3CC[C@@]21C (stereo partly specified)	none (no result: S1P3 antag-1) | CR mimetic CP inactive | DHE fluor count inactive
COC(=O)C1=C(c2ccc(F)cc2OCc2ccccc2)C[C@@H]2CC[C@H]1N2C(=O)NCCc1ccc(F)cc1	none (no result: S1P3 antag-1)
CCCn1nc2ccccc2c1P(=O)(N1CCOCC1)N1CCOCC1	S1P3 antag-1 106 (no result: T cell HTS)
C[C@]12CCC3C(CC[C@H]4C[C@@H](O)CC[C@]34C)C1C[C@@H](N)[C@@H]2O (stereo partly specified)	none (no result: S1P3 antag-1) | CR mimetic CP inactive | DHE fluor count inactive
O=C(c1ccccc1)c1ccc(N=Nc2c(O)[nH]c(=O)[nH]c2=O)cc1	none
CCC1(c2cccc(O)c2)CCCCN(C)C1 (stereo unspecified)	none (no result: S1P3 antag-1)
C[C@]12CC[C@@H](O)C[C@@H]1CC[C@@H]1[C@@H]2CC[C@]2(C)[C@@H](O)CC[C@@H]12	none
Nc1ncnc2c1ccn2[C@@H]1O[C@H](CO)[C@@H](O)[C@H]1O	none (no result: S1P3 antag-1)
COc1cc2c(cc1OC)C13CCN4CC5=CCOC6CC(=O)N2C1C6C5CC43 (stereo unspecified) (tested in a mixture with another compound)	none
COc1cc(C)c(CNCCc2c[nH]c3ccccc23)cc1C	none (no result: S1P3 antag-1)
COC(=O)C1C2CC[C@@H](CC1OC(=O)c1ccccc1)N2 (stereo partly specified)	none (no result: S1P3 antag-1)
COC(=O)C1=C(c2ccc(OC)c(OC)c2)C[C@@H]2CC[C@H]1N2C(=O)NCc1ccco1	none (no result: S1P3 antag-1)
CC(=O)OC(C)(C)/C=C/C(=O)C(C)(O)C1[C@H](O)C[C@@]2(C)C3CC=C4C(CC[C@@H](O)C4(C)C)[C@]3(CO)C(=O)C[C@]12C (stereo partly specified)	none (no result: S1P3 antag-1)
Cn1cc(C(=O)NP(=O)(N2CCOCC2)N2CCOCC2)c2ccccc21	none
C[C@]12CCC3[C@@H](CC[C@H]4C[C@@H](O)CC[C@]34C)C1CCC2=O (stereo partly specified)	none (no result: S1P3 antag-1)
C[C@]12CC[C@H](O)C[C@@H]1CC[C@@H]1[C@@H]2CC[C@]2(C)[C@@H](C(=O)O)C[C@@H]12	none (no result: S1P3 antag-1)
COc1cc2c(cc1OC)[C@@H]1C(=O)c3ccc4c(c3O[C@@H]1CO2)C[C@H](C(C)C)O4	S1P3 antag-1 38 | S1P3 antag-2 36
CC1=C2[C@H]3OC(=O)[C@@H](C)[C@@H]3CC[C@@]2(C)C=CC1=O	none (no result: S1P3 antag-1)
C[C@]12CCC3C(CC[C@H]4C[C@@H](O)CC[C@]34C)C1CC[C@@]2(O)C(F)(F)F (stereo partly specified)	none (no result: S1P3 antag-1) | CR mimetic CP inactive | DHE fluor count inactive
C[C@]12CCC3C(CC[C@H]4C[C@@H](O)CC[C@]34C)C1C[C@@H](O)[C@]2(C)O (stereo partly specified)	none (no result: S1P3 antag-1) | CR mimetic CP inactive | DHE fluor count inactive
Nc1cc2nc3ccccc3nc2cc1N	Yeast superoxide 41 | CR mimetic CP inactive | DHE fluor count inactive
Cn1c(O)c(C(=Nc2ccc(F)cc2)c2ccccc2Cl)c(=O)n(C)c1=O	Yeast superoxide 62 | CR mimetic CP inactive | DHE fluor count inactive
CCCNC(=O)N1[C@H]2CC[C@@H]1C(C(=O)OC)=C(c1ccc3ccccc3c1)C2	none (no result: S1P3 antag-1)
CCN(CC)CCO	none (no result: S1P3 antag-1)
C[C@]12CCC3C(CC[C@H]4C[C@@H](O)CC[C@]34C)[C@H]1CC[C@H]2O (stereo partly specified)	none (no result: S1P3 antag-1) | CR mimetic CP inactive | DHE fluor count inactive
COC(=O)C1=C(c2ccc(OC(F)(F)F)cc2)C[C@@H]2CC[C@H]1N2C(=O)NCCc1ccccc1	none (no result: S1P3 antag-1)
C[C@]12CCC3C(CC[C@H]4C[C@H](O)CC[C@]34C)C1[C@@H](O)[C@@H](O)[C@@H]2O (stereo partly specified)	none (no result: S1P3 antag-1)
C[C@H]1CC[C@@]2(C)[C@@H](CC[C@@H]3[C@@H]2CC[C@]2(C)[C@@H](O)CC[C@@H]32)C1	none
